From PubChem
GRK2 inh – compounds blocking aptamer binding on GRK2 – biochemical, human GRK2, bead flow cytometry, HTS, primary screen; Beta-adrenergic receptor kinase 1 (Homo sapiens), P25098; FAM-aptamer displacement from GRK2; inhibition of aptamer binding, % at 10 µM; actives 0.59% (n = 330,000); AID 488847, 2010;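 active means inhibition of aptamer binding above 40%, roughly 3 SD of noise, on plates passing a quality check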;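 further: median bead fluorescence of bound FAM aptamer so fluorescent compounds give negative values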
T cell HTS – modulators of CD8 T cell-vesicle binding, primary screen, mouse 2C CD8+ T cells, flow cytometry. 2C CD8+ T cell-vesicle binding; active compounds read low. response (vesicle binding), % at 7 µM. actives 0.068% (n = 330,000);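 active means response, share of CD8 T cells binding vesicles, and their 90th percentile fluorescence all below set limits, cut at about 80% in these data, passing the limit was not always enough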;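 further: values below 100% mean blocked vesicle binding to the CD8+ T cells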
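Also added: QL9-peptide-loaded Drosophila micro-vesicles bearing Ld, ICAM-1 and B7-1; Test system: purified 2C TCR transgenic mouse naive CD8+ T cells; Measured by: cytometric PE anti-B7-1 and Alexa647 anti-CD8 signals after 1% paraformaldehyde fixation; Timing: binding step 1.5 h, 37 °C, antibody labelling 20 min, ice.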
Myeloid diff MLP – induction of myeloid progenitor differentiation, primary screen, cell-based, flow cytometry, MLPCN library | ER-HoxA9 myeloid progenitors, lysozyme-GFP differentiation | calls only at 10 µM | actives 1% (n = 360,000);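 active means normalized GFP-positive differentiation at or above the plate's own cutoff, the solvent-only control mean plus 3 SD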;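 further: cells exposed to compound for four days before flow analysis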
Rin1-Abl PPI inh – inhibitors of Rin1-Abl protein binding, primary screen, biochemical, TR-FRET | Tyrosine-protein kinase ABL1 (Homo sapiens) + Ras and Rab interactor 1 (Homo sapiens), … | inhibition, % at 7.35 µM | actives 0.4% (n = 360,000) | AID 588664, 2011; in the data active means inhibition above about 5%, passing the limit was not always enough
Target sequence (P00519 whole entry, looked up): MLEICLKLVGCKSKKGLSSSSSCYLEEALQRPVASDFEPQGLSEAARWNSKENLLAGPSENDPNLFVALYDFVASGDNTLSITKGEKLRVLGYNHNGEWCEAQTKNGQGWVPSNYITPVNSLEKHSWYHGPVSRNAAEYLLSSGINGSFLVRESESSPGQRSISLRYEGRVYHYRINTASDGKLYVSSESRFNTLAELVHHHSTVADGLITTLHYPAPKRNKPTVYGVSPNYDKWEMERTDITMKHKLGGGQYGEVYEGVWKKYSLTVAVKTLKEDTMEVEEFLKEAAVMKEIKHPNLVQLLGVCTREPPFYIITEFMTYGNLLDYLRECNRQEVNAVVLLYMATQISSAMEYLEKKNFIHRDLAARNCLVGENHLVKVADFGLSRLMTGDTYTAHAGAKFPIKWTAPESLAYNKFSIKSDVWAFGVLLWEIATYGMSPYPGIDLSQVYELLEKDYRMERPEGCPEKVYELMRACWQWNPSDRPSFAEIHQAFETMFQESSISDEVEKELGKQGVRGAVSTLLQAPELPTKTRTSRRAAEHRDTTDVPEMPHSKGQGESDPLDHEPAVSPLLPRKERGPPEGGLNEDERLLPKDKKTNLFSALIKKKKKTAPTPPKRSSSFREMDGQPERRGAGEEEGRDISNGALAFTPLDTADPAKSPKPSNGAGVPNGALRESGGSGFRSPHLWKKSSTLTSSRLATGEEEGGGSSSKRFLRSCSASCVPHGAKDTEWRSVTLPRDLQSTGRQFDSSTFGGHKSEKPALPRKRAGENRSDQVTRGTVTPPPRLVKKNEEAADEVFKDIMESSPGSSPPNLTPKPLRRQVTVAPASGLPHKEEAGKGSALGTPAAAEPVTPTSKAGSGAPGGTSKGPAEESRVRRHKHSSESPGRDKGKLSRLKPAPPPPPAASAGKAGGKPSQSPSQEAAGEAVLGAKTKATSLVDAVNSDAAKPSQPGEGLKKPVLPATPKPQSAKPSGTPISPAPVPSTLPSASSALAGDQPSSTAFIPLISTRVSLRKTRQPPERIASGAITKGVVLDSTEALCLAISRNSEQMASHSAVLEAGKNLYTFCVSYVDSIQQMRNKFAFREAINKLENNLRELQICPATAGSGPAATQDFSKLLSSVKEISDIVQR
Target sequence (Q13671 whole entry, looked up): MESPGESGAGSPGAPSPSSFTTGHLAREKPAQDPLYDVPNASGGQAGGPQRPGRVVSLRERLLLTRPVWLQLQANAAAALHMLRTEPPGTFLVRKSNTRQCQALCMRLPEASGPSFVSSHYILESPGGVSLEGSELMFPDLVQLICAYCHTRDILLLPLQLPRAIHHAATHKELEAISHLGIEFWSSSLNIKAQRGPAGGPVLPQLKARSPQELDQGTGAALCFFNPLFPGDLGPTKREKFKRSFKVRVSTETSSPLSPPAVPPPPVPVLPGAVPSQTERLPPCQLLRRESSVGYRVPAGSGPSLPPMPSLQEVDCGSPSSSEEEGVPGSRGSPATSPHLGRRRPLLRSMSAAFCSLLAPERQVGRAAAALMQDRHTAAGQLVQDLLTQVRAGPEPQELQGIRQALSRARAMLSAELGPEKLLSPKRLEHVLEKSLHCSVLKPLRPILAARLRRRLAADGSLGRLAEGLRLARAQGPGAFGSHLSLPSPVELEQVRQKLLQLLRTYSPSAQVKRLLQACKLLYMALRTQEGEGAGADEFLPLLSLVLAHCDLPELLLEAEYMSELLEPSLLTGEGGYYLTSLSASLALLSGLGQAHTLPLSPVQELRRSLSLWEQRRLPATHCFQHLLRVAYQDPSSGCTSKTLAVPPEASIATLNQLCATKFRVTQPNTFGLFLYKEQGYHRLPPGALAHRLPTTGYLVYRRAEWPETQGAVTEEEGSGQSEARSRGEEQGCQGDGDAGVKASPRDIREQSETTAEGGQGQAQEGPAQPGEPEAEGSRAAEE
Rce1 inhib – yeast Rce1p protease inhibitors, primary screen, biochemical, fluorescence, cell-free homogeneous; actives 0.27% (n = 290,000); yeast membranes, quenched prenylated peptide cleavage fluorescence; CAAX prenyl protease 2 (Saccharomyces cerevisiae (strain ATCC 204508 / S288c)), Q03530; calls only;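 active means fall in fluorescence gain of 50% or more versus controls, with final raw signal at or below 3038400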;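 further: plate controls were neutral control wells for no effect and wells lacking membranes for full effect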
SKN-1 inh – suppressors of acrylamide-induced Pgst-4::GFP reporter in worms, primary screen, SKN-1 inhibitor project, whole organism, uHTS, GFP/RFP fluorescence ratio, strain VP596. C. elegans VP596 Pgst-4::GFP/RFP ratio, 24 h. actives 0.49% (n = 360,000). inhibition, % at 21.8 µM. AID 624304, 2012;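 active means interference check ratio from 0.5 to 1.5 plus GFP to RFP signal ratio inhibition reaching or exceeding a fixed threshold, cut at about 30% in these data, passing the limit was not always enough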
Myeloid diff CP1 – inducers of myeloid progenitor differentiation, confirmation, cell-based, GFP/Mac1 flow cytometry, cherry pick 01 | shares compounds with Myeloid diff MLP | ER-HoxA9 myeloid progenitors, GFP/Mac1 double-positive flow | calls only | actives 2% (n = 2,300);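 active means share of green or green-and-red cells above 9 and 9% in run 1 or 4 and 3% in run 2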
GFP autofluor – compound fluorescence in myeloid differentiation counter-screen | fluorescence response, % (concentration not given with the values) | AID 651707 | shares compounds with Myeloid diff MLP | actives 7.4% (n = 2,300) | ER-HoxA9 myeloid progenitors, no estrogen, GFP autofluorescence flow cytometry; vehicle wells 0%, positive control 100%;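 active means over 5% cells positive for green fluorescent reporter, or over 2% positive for both it and APC stain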;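 further: range taken on the double positive population between DMSO and positive control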
An asterisk follows results filed as active; i = inactive; . = not tested or not shown; + = active, no number. This is a sample that favours compounds with a hit; in the whole collection about 2.6% have one here.

SMILES | GRK2 inh | T cell HTS | Myeloid diff MLP | Rin1-Abl PPI inh | Rce1 inhib | SKN-1 inh | Myeloid diff CP1 | GFP autofluor
N#C/C(=C/c1ccc(-c2cc(C(=O)O)cc(C(=O)O)c2)o1)c1nc2ccccc2s1 | 4 | 195 | . | . | i | . | . | .
N#Cc1nn(-c2ccccc2)nc1N1CCCCC1 | 0 | 464 | + | 3 | i | 17 | i | 0
C#CCOCCOCCOCCNc1nc(N2CCN(C(=O)CCCCCCCCCCNC(=O)Cn3cc(C[C@@H](C)O)nn3)CC2)nc(N2CCN(C(=O)CCCCCCCCCCNC(=O)[C@H](CCCCN)n3cc(CCCC(=O)O)nn3)CC2)n1 | 0 | 214 | i | 6 | . | 5 | . | .
Cc1ccc(N(C)S(=O)(=O)c2cccc(C(=O)Nc3ccc(N4CCOCC4)cc3)c2)cc1 | 0 | 431 | + | 5 | . | -4 | i | 0
C[n+]1c(/C=C/c2ccc3c(c2)OCO3)ccc2ccccc21 | 0 | 160 | i | -2 | i | 1 | + | 0
O=C(Cc1ccc(NC(=O)C2CCCN(C(=O)C3CCC3)C2)cc1)Nc1cccc(C(=O)N2CCCC2)c1 (centres undefined) | . | . | i | 0 | . | -21 | . | .
CCOc1cc(/C=C2\N=C(C)OC2=O)cc(Br)c1OCC(=O)OC | 3 | 514 | + | 4 | i | 5 | i | 0
CCNc1ccc(S(=O)(=O)N(C)C)cc1NCC(=O)Nc1ccc(F)c(Cl)c1 | 3 | 156 | i | 1 | i | 11 | i | 0
CCOC(=O)c1c(N)sc2c1CCC(C)C2 (centres undefined) | 0 | 162 | + | -3 | i | 9 | i | 1
Cc1ccc(CNC(=O)C(=O)NCC2OCCN2C(=O)c2cccs2)cc1 (centres undefined) | 0 | 146 | + | -2 | i | 2 | i | 0
N#CCC(=O)Nc1ccc(C(=O)NCCC(c2ccccc2)c2ccccc2)cc1 | 0 | 366 | + | 3 | i | -4 | i | 0
Cn1c(=O)c2c(nc(NCc3ccco3)n2C/C=C/c2ccccc2)n(C)c1=O | 4 | 206 | i | 3 | i | 9 | i | 0
CCc1c2ccccc2nn1-c1ccccc1C(=O)C(C)=O | 0 | 328 | i | 0 | i | 12 | . | .
COc1cc(/C=C/C(=O)N2CCN(c3ccccn3)CC2)cc(OC)c1OC | 0 | 386 | i | -6 | i | -8 | . | .
COc1cccc(-n2cc(CN(C)Cc3nc(Cc4ccccc4)no3)cn2)c1 | 0 | 397 | i | 4 | i | 3 | . | .
Cn1cnnc1Sc1nc2ccccc2nc1NS(=O)(=O)c1ccccc1 | 0 | 494 | i | 1 | i | -2 | i | 0
CCNC(=O)/C(C#N)=C/c1c(N(Cc2ccccc2)Cc2ccccc2)nc2ccccn2c1=O | 0 | 360 | + | -1 | i | 0 | i | 0
Cc1[nH][nH]c(=O)c1C(c1c(C)[nH][nH]c1=O)c1cn(C)c2ccccc12 | . | . | i | -1 | . | 16 | . | .
Cc1ccc(C(=O)ON=C2CCN(S(=O)(=O)c3ccccc3)CC2)cc1 | 0 | 259 | i | -1 | i | -12 | i | 0
COc1ccc2c(c1)[nH]c(=O)c1sc3ccccc3c12 | 3 | 225 | i | -1 | i | -2 | . | .
C1CC1Cc1noc(CN2CCN(C3C4CC5CC(C4)CC3C5)CC2)n1 (centres undefined) | 0 | 160 | i | 1 | i | -4 | . | .
Cc1ccc(C(C(=O)NC2CCCCC2)N(Cc2cccnc2)C(=O)C2COc3ccccc3O2)o1 (centres undefined) | 1 | 272 | + | 2 | . | -1 | i | 1
COc1ccccc1CCNC(=O)c1ccoc1C | 0 | 277 | + | 0 | . | 1 | i | 0
O=C(NC1CCCc2c1cnn2-c1ccc(F)cc1F)c1csnn1 (centres undefined) | 5 | 104 | i | 0 | i | 7 | . | .
O=C(NC1CCCC1)c1ccc(Cn2c(=O)[nH]c3ccsc3c2=O)cc1 | 0 | 200 | i | -6 | i | -5 | . | .
SMILES | GRK2 inh | T cell HTS | Myeloid diff MLP | Rin1-Abl PPI inh | Rce1 inhib | SKN-1 inh | Myeloid diff CP1 | GFP autofluor
Cn1c(=O)c2cc(S(=O)(=O)NC(Cc3ccccc3)C(=O)NCc3ccco3)ccc2n(C)c1=O (centres undefined) | 1 | 682 | i | -3 | i | 5 | i | 0
Cc1cc(/C=C2\SC(=S)NC2=O)c(C)n1C1CC1 | 1 | 649 | i | -4 | i | 3 | . | .
COc1ccnc(Oc2ccc(C)cc2C)c1C#N | 0 | 349 | + | 6 | i | 1 | i | 0
O=C1Nc2ccccc2C12OCC1(CO2)COC2(OC1)C(=O)Nc1ccccc12 (centres undefined) | 8 | 188 | i | -4 | i | -9 | . | .
O=[N+]([O-])c1ccc(Nc2ccccc2O)c2nonc12 | 2 | 146 | + | -10 | i | 30 | i | 2
CC(C)C(=O)Nc1cccc(S(=O)(=O)c2cccc(NC(=O)C(C)C)c2)c1 | 0 | 276 | i | -1 | i | -21 | i | 0
CC(=O)N(C(C)=O)c1ccc(Oc2ccc(Oc3ccc(N(C(C)=O)C(C)=O)cc3)cc2)cc1 | . | . | i | -6 | . | 0 | . | .
CCCc1ccc(OCc2ccc(C(=O)NN)o2)c(OC)c1 | 1 | 203 | + | 0 | i | -14 | i | 0
NC1=C(c2ccccc2)C(=O)NC1=O | 1 | 60 | i | 2 | i | 8 | . | .
